Data on 6 compounds can be found in ChEMBL document CHEMBL1128414, “Steroidal affinity labels of the estrogen receptor. 2. 17 alpha-[(Haloacetamido)alkyl]estradiols” (J Med Chem, 1995).

Experiment [1] has as its target T1, Estrogen receptor (Ovis aries) (UniProt P49885+Q9TU15). The experiment can be described thus: (§1) Irreversible inhibition of [3H]estradiol binding to lamb uterine estrogen receptor. Type of experiment: protein assay. Put shortly: (§2)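 Lamb uterine cytosol (4 mg protein/mL, immature lamb uteri, 20 mM Tris-HCl) adjusted to pH 8.5 with NaOH, preincubated 4 h at 0 °C with 10 nM–10 µM compound or no steroid. Charcoal treatment for 30 min at 0 °C, then centrifugation. […] Specific binding is expressed as % of unexposed cytosol. IC50 is the concentration giving 50% irreversible inhibition; duplicates in two experiments.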

Experiment [2] concerns the target T1, Estrogen receptor (Ovis aries). The experiment is described as follows: In vitro antagonist activity in estrogen regulated transcriptional activation assay. Type of experiment: functional. To be noted: filed as antagonist.
For the next experiment, the target named is Estrogen receptor (Ovis aries, UniProt P49885+Q9TU15). The description is as §1. Type of experiment: protein assay. A digest of the protocol: as §2
Experiment [3] deals with T1, Estrogen receptor (Ovis aries).
Experiment [4] shares this target. The experiment is described as follows: Relative efficiency(RE) in irreversible inhibition of lamb uterine estrogen receptor relative to iodoacetamide 23.
The target is the same in experiment [5]. The experiment is described as follows: In vitro agonist/antagonist activity in estrogen regulated transcriptional activation assay. Type of experiment: functional. To be noted: filed as partial agonist.
For experiment [6] the target is unchanged. The experiment can be described thus: In vitro agonist activity in estrogen regulated transcriptional activation assay. Type of experiment: functional. To be noted: filed as agonist.

Molecules are shown by their SMILES. Activity calls are given as the source filed them. The calls are words filed in the database; no cut-off is given here.

The IC50 is the concentration needed to halve the response being measured. `C[C@]12CC[C@@H]3c4ccc(O)cc4CCC3[C@@H]1CC[C@@]2(O)CNC(=O)CBr` (single isomer, unassigned): the Covalent binding entry in experiment [1] was “Active”. Besides, the Hormonal activity entry in experiment [2] is “Antagonist”. At Estrogen receptor, this compound came in with an IC50 of 9700 nM. Also, in experiment [3], the RAC app amounted to 0.0076. The RE in experiment [4] is 0.0019.
Turning to `CC(=O)NCCC[C@]1(O)CC[C@H]2[C@@H]3CCc4cc(O)ccc4[C@H]3CC[C@@]21C`, the Covalent binding result in experiment [1] is “inactive”. Also, the Hormonal activity entry in experiment [5] was “Partial agonist”. This compound gave an RAC app in experiment [3] of 0.0084.
In the case of `C[C@]12CC[C@@H]3c4ccc(O)cc4CC[C@H]3[C@@H]1CC[C@@]2(O)CCCNC(=O)CBr`, in experiment [1], the Covalent binding result is “Active”. In experiment [5], the Hormonal activity entry is “Partial agonist”. At Estrogen receptor, this compound displayed an IC50 of 53 nM. Further, the RAC app in experiment [3] turned out to be 0.019. The RE in experiment [4] was 0.34.
As for `C[C@]12CC[C@@H]3c4ccc(O)cc4CC[C@H]3[C@@H]1CC[C@@]2(O)CCCNC(=O)CI`, in experiment [1], the Covalent binding result was “Active”. For the same compound, the Hormonal activity result in experiment [5] was “Partial agonist”. Besides, the IC50 at Estrogen receptor came out at 18 nM. This compound yielded an RAC app in experiment [3] of 0.0084. The compound further gave an RE in experiment [4] of 1.
Take `C[C@]12CC[C@@H]3c4ccc(O)cc4CC[C@H]3[C@@H]1CC[C@@]2(O)CCOS(C)(=O)=O`: the Covalent binding entry in experiment [1] is “inactive”. The Hormonal activity result in experiment [6] was “Agonist”. In experiment [3], this compound had an RAC app of 0.15.
Turning to `C[C@]12CC[C@@H]3c4ccc(O)cc4CC[C@H]3[C@@H]1CC[C@@]2(O)CCNC(=O)CBr`, in experiment [1], the Covalent binding result is “Active”. In addition, in experiment [5], the Hormonal activity result was “Partial agonist”. This compound gave an IC50 on Estrogen receptor of 1600 nM. In experiment [3], this compound showed an RAC app of 0.017. The compound further gave an RE in experiment [4] of 0.011.
